Results published in ChEMBL document CHEMBL1143124, “Synthesis and structure-activity relationships of 16-ene-22-thia-1alpha,25-dihydroxy-26,27-dimethyl-19-norvitamin D3 analogs having side chains of different sizes” (Bioorg Med Chem, 2008).

Columns and labels:
[1] = system: Osteoclast; assay: Increase in osteoclast formation in mouse primary osteoclast cocultured cells; type: functional, cell-based
Procedure, shortened: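 Tibial marrow cells (1.5×10^5/well) from 5–8-wk male ddY mice were cocultured with primary calvarial cells (3×10^3/well) from newborn ddY mice. Culture was 7 days in α-MEM with 10% FBS and compound at 10^-8 to 10^-12 M, with medium renewed on day 3. Cells were formaldehyde-fixed and TRAP-stained, and TRAP-positive cells with ≥3 nuclei counted microscopically as osteoclasts.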

[2] = target: T1, Vitamin D3 receptor (Rattus norvegicus) (UniProt P13053); assay: Displacement of [3H]1-alpha,25-(OH)2D3 from rat recombinant VDR ligand-binding domain relative to 1-alpha,25-(OH)2D3
T1 sequence (whole entry): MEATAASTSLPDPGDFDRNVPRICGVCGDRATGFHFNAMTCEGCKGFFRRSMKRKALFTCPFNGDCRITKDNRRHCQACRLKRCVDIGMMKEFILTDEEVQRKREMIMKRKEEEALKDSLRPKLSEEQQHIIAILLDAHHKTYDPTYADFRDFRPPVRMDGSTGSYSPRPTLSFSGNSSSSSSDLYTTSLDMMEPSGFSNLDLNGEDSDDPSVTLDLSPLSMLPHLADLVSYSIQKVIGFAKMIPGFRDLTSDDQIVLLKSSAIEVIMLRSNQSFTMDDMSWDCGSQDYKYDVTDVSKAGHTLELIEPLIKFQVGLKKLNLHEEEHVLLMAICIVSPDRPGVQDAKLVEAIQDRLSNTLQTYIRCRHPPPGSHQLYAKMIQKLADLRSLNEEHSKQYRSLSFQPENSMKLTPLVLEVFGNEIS
Procedure, shortened: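 His-tagged rat VDR LBD (aa 115–423) was expressed in E. coli and the sonicated lysate diluted ~1000-fold in 50 mM Tris pH 7.5 (100 mM KCl, 5 mM DTT, 0.5% CHAPS, 100 µg/ml BSA). It was incubated with [3H]-1α,25-(OH)2D3 (~5000 dpm) at 4 °C for 18 h. Free ligand was removed with dextran-coated charcoal (30 min, 4 °C) and centrifugation, and the supernatant counted. At least two runs, in duplicate.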

[3] = target: Vitamin D3 receptor (Homo sapiens) (UniProt P11473); assay: Activity at human VDR assessed as transcriptional activation in COS cells after 24 hrs by luciferase reporter gene assay relative to 1-alpha,25-(OH)2D3

| Structure (SMILES) | Activity [1] | Activity [2] [%] | Activity [3] [%] |
| --- | --- | --- | --- |
| CCC(O)(CC)CS[C@H](C)C1=CCC2/C(=C/C=C3C[C@@H](O)C[C@H](O)C3)CCC[C@]12C (stereo not given in full) | Dose-dependent effect | 6 | 9 |
| CCC(O)(CC)CCCS[C@H](C)C1=CCC2/C(=C/C=C3C[C@@H](O)C[C@H](O)C3)CCC[C@]12C (stereo not given in full) | Dose-dependent effect | 8 | 20 |
| CCC(O)(CC)CCS[C@@H](C)C1=CCC2/C(=C/C=C3C[C@@H](O)C[C@H](O)C3)CCC[C@]12C (stereo not given in full) | Dose-dependent effect | 100 | 2000 |
| CCC(O)(CC)CS[C@@H](C)C1=CCC2/C(=C/C=C3C[C@@H](O)C[C@H](O)C3)CCC[C@]12C (stereo not given in full) | Dose-dependent effect | 60 | 104 |
| CCC(O)(CC)CCCS[C@@H](C)C1=CCC2/C(=C/C=C3C[C@@H](O)C[C@H](O)C3)CCC[C@]12C (stereo not given in full) | Dose-dependent effect | 100 | 2000 |
| CCC(O)(CC)CCCCCS[C@@H](C)C1=CCC2/C(=C/C=C3C[C@@H](O)C[C@H](O)C3)CCC[C@]12C (stereo not given in full) |  |  | 2 |
| CCC(O)(CC)CCS[C@H](C)C1=CCC2/C(=C/C=C3C[C@@H](O)C[C@H](O)C3)CCC[C@]12C (stereo not given in full) | Dose-dependent effect | 4 | 27 |
| CCC(O)(CC)CCCCS[C@@H](C)C1=CCC2/C(=C/C=C3C[C@@H](O)C[C@H](O)C3)CCC[C@]12C (stereo not given in full) |  |  | 1 |
